Experiments:
Assay type in all cases: functional
[1] = tested on: Brassica rapa subsp. oleifera; assay: Herbicidal activity against Brassica rapa subsp. oleifera assessed as inhibition in green house at 1500 g/ha pre-emergence treatment measured after 15 days; settings: 360 h
Procedure, shortened: (§1)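 Greenhouse pot test. Two replicates per treatment. Control was the same amount of water, N,N-dimethylformamide and Tween 20. Fresh weights were taken 15 days after treatment, and percentage inhibition was calculated relative to controls.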

Echinochloa crus-galli [2] = assay: Herbicidal activity against Echinochloa crus-galli (barnyard grass) assessed as inhibition of seedling growth at 100 ug/ml at 28 +/- 1 degC measured after 65 hr by cup test
Echinochloa crus-galli [3] = assay: Herbicidal activity against Echinochloa crus-galli (barnyard grass) assessed as inhibition of seedling growth at 10 ug/ml at 28 +/- 1 degC measured after 65 hr by cup test
[4] = tested on: Brassica rapa subsp. oleifera; assay: Herbicidal activity against Brassica rapa subsp. oleifera assessed as inhibition of root growth at 100 ug/ml at 28 +/- 1 degC measured after 65 hr by root test
Procedure, shortened: (§2)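 Rape seeds were presoaked 4 h in distilled water. About 15 seeds were placed per 6-cm Petri plate on filter paper pre-wetted with 2 mL inhibitor solution. Plates germinated in the dark for 65 h at 28 ± 1 °C. Root length of 10 roots per plate was measured and averaged. Result expressed as percentage inhibition.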

[5] = tested on: Brassica rapa subsp. oleifera; assay: Herbicidal activity against Brassica rapa subsp. oleifera assessed as inhibition of root growth at 10 ug/ml at 28 +/- 1 degC measured after 65 hr by root test; procedure, shortened: as §2
Digitaria sanguinalis [6] = assay: Herbicidal activity against Digitaria sanguinalis (hairy crabgrass) assessed as inhibition in green house at 93.75 g/ha pre-emergence treatment measured after 15 days; settings: 360 h; procedure, shortened: as §1
Digitaria sanguinalis [7] = assay: Herbicidal activity against Digitaria sanguinalis (hairy crabgrass) assessed as inhibition in green house at 187.5 g/ha pre-emergence treatment measured after 15 days; settings: 360 h; procedure, shortened: as §1
Digitaria sanguinalis [8] = assay: Herbicidal activity against Digitaria sanguinalis (hairy crabgrass) assessed as inhibition in green house at 375 g/ha pre-emergence treatment measured after 15 days; settings: 360 h; procedure, shortened: as §1
Digitaria sanguinalis [9] = assay: Herbicidal activity against Digitaria sanguinalis (hairy crabgrass) assessed as inhibition in green house at 750 g/ha pre-emergence treatment measured after 15 days; settings: 360 h; procedure, shortened: as §1
Echinochloa crus-galli [10] = assay: Herbicidal activity against Echinochloa crus-galli (barnyard grass) assessed as inhibition in green house at 93.75 g/ha pre-emergence treatment measured after 15 days; settings: 360 h; procedure, shortened: as §1
Echinochloa crus-galli [11] = assay: Herbicidal activity against Echinochloa crus-galli (barnyard grass) assessed as inhibition in green house at 187.5 g/ha pre-emergence treatment measured after 15 days; settings: 360 h; procedure, shortened: as §1
Echinochloa crus-galli [12] = assay: Herbicidal activity against Echinochloa crus-galli (barnyard grass) assessed as inhibition in green house at 375 g/ha pre-emergence treatment measured after 15 days; settings: 360 h; procedure, shortened: as §1
Echinochloa crus-galli [13] = assay: Herbicidal activity against Echinochloa crus-galli (barnyard grass) assessed as inhibition in green house at 750 g/ha pre-emergence treatment measured after 15 days; settings: 360 h; procedure, shortened: as §1
Digitaria sanguinalis [14] = assay: Herbicidal activity against Digitaria sanguinalis (hairy crabgrass) assessed as inhibition in green house at 1500 g/ha post-emergence treatment measured after 15 days; settings: 360 h; procedure, shortened: as §1
Digitaria sanguinalis [15] = assay: Herbicidal activity against Digitaria sanguinalis (hairy crabgrass) assessed as inhibition in green house at 1500 g/ha pre-emergence treatment measured after 15 days; settings: 360 h; procedure, shortened: as §1
Echinochloa crus-galli [16] = assay: Herbicidal activity against Echinochloa crus-galli (barnyard grass) assessed as inhibition in green house at 1500 g/ha post-emergence treatment measured after 15 days; settings: 360 h; procedure, shortened: as §1
Echinochloa crus-galli [17] = assay: Herbicidal activity against Echinochloa crus-galli (barnyard grass) assessed as inhibition in green house at 1500 g/ha pre-emergence treatment measured after 15 days; settings: 360 h; procedure, shortened: as §1
Amaranthus retroflexus [18] = assay: Herbicidal activity against Amaranthus retroflexus assessed as inhibition in green house at 1500 g/ha pre-emergence treatment measured after 15 days; settings: 360 h; procedure, shortened: as §1
Amaranthus retroflexus [19] = assay: Herbicidal activity against Amaranthus retroflexus assessed as inhibition in green house at 1500 g/ha post-emergence treatment measured after 15 days; settings: 360 h; procedure, shortened: as §1
[20] = tested on: Brassica rapa subsp. oleifera; assay: Herbicidal activity against Brassica rapa subsp. oleifera assessed as inhibition in green house at 1500 g/ha post-emergence treatment measured after 15 days; settings: 360 h; procedure, shortened: as §1

CCOc1ccc(/C(O)=C2\C(=O)CN(C(C)C)C2=O)cc1
inhibition at 1500 g/ha [1]: 0% | inhibition at 100 µg/mL (Echinochloa crus-galli [2]): 80% | inhibition at 10 µg/mL (Echinochloa crus-galli [3]): 79% | inhibition at 100 µg/mL [4]: 82% | inhibition at 10 µg/mL [5]: 8% | inhibition at 93.75 g/ha (Digitaria sanguinalis [6]): 22% | inhibition at 187.5 g/ha (Digitaria sanguinalis [7]): 84% | inhibition at 375 g/ha (Digitaria sanguinalis [8]): 94% | inhibition at 750 g/ha (Digitaria sanguinalis [9]): 96% | inhibition at 93.75 g/ha (Echinochloa crus-galli [10]): 8% | inhibition at 187.5 g/ha (Echinochloa crus-galli [11]): 52% | inhibition at 375 g/ha (Echinochloa crus-galli [12]): 94% | inhibition at 750 g/ha (Echinochloa crus-galli [13]): 98% | inhibition at 1500 g/ha (Digitaria sanguinalis [14]): 0% | inhibition at 1500 g/ha (Digitaria sanguinalis [15]): 98% | inhibition at 1500 g/ha (Echinochloa crus-galli [16]): 19% | inhibition at 1500 g/ha (Echinochloa crus-galli [17]): 100% | inhibition at 1500 g/ha (Amaranthus retroflexus [18]): 0% | inhibition at 1500 g/ha (Amaranthus retroflexus [19]): 0% | inhibition at 1500 g/ha [20]: 0%

COc1ccc(/C(O)=C2\C(=O)CN(C(C)C)C2=O)c(OC)c1
inhibition at 100 µg/mL (Echinochloa crus-galli [2]): 80% | inhibition at 10 µg/mL (Echinochloa crus-galli [3]): 78% | inhibition at 100 µg/mL [4]: 69% | inhibition at 10 µg/mL [5]: 27% | inhibition at 93.75 g/ha (Digitaria sanguinalis [6]): 0% | inhibition at 187.5 g/ha (Digitaria sanguinalis [7]): 68% | inhibition at 375 g/ha (Digitaria sanguinalis [8]): 77% | inhibition at 750 g/ha (Digitaria sanguinalis [9]): 93% | inhibition at 93.75 g/ha (Echinochloa crus-galli [10]): 34% | inhibition at 187.5 g/ha (Echinochloa crus-galli [11]): 93% | inhibition at 375 g/ha (Echinochloa crus-galli [12]): 100% | inhibition at 750 g/ha (Echinochloa crus-galli [13]): 100%

COc1ccc(/C(O)=C2\C(=O)CN(C3CC3)C2=O)cc1
inhibition at 1500 g/ha [1]: 0% | inhibition at 100 µg/mL (Echinochloa crus-galli [2]): 66% | inhibition at 10 µg/mL (Echinochloa crus-galli [3]): 62% | inhibition at 100 µg/mL [4]: 70% | inhibition at 10 µg/mL [5]: 35% | inhibition at 375 g/ha (Digitaria sanguinalis [8]): 69% | inhibition at 750 g/ha (Digitaria sanguinalis [9]): 73% | inhibition at 375 g/ha (Echinochloa crus-galli [12]): 7% | inhibition at 750 g/ha (Echinochloa crus-galli [13]): 69% | inhibition at 1500 g/ha (Digitaria sanguinalis [14]): 0% | inhibition at 1500 g/ha (Digitaria sanguinalis [15]): 57% | inhibition at 1500 g/ha (Echinochloa crus-galli [16]): 0% | inhibition at 1500 g/ha (Echinochloa crus-galli [17]): 81% | inhibition at 1500 g/ha (Amaranthus retroflexus [18]): 0% | inhibition at 1500 g/ha (Amaranthus retroflexus [19]): 0% | inhibition at 1500 g/ha [20]: 0%

CCOc1ccc(/C(O)=C2\C(=O)CN(C3CC3)C2=O)cc1
inhibition at 1500 g/ha [1]: 6% | inhibition at 100 µg/mL (Echinochloa crus-galli [2]): 79% | inhibition at 10 µg/mL (Echinochloa crus-galli [3]): 78% | inhibition at 100 µg/mL [4]: 47% | inhibition at 10 µg/mL [5]: 0% | inhibition at 187.5 g/ha (Digitaria sanguinalis [7]): 18% | inhibition at 375 g/ha (Digitaria sanguinalis [8]): 33% | inhibition at 750 g/ha (Digitaria sanguinalis [9]): 77% | inhibition at 187.5 g/ha (Echinochloa crus-galli [11]): 0% | inhibition at 375 g/ha (Echinochloa crus-galli [12]): 13% | inhibition at 750 g/ha (Echinochloa crus-galli [13]): 99% | inhibition at 1500 g/ha (Digitaria sanguinalis [14]): 6% | inhibition at 1500 g/ha (Digitaria sanguinalis [15]): 42% | inhibition at 1500 g/ha (Echinochloa crus-galli [16]): 0% | inhibition at 1500 g/ha (Echinochloa crus-galli [17]): 100% | inhibition at 1500 g/ha (Amaranthus retroflexus [18]): 0% | inhibition at 1500 g/ha (Amaranthus retroflexus [19]): 13% | inhibition at 1500 g/ha [20]: 0%

CC(C)N1CC(=O)/C(=C(/O)c2cccc(Oc3ccccc3)c2)C1=O
inhibition at 1500 g/ha [1]: 0% | inhibition at 100 µg/mL (Echinochloa crus-galli [2]): 67% | inhibition at 10 µg/mL (Echinochloa crus-galli [3]): 57% | inhibition at 100 µg/mL [4]: 81% | inhibition at 10 µg/mL [5]: 0% | inhibition at 1500 g/ha (Digitaria sanguinalis [14]): 0% | inhibition at 1500 g/ha (Digitaria sanguinalis [15]): 0% | inhibition at 1500 g/ha (Echinochloa crus-galli [16]): 0% | inhibition at 1500 g/ha (Echinochloa crus-galli [17]): 0% | inhibition at 1500 g/ha (Amaranthus retroflexus [18]): 0% | inhibition at 1500 g/ha (Amaranthus retroflexus [19]): 9% | inhibition at 1500 g/ha [20]: 0%

CS(=O)(=O)c1ccc(C(=O)C2C(=O)CCCC2=O)c(Cl)c1 [SULCOTRIONE]
inhibition at 93.75 g/ha (Digitaria sanguinalis [6]): 100% | inhibition at 187.5 g/ha (Digitaria sanguinalis [7]): 100% | inhibition at 375 g/ha (Digitaria sanguinalis [8]): 100% | inhibition at 750 g/ha (Digitaria sanguinalis [9]): 100% | inhibition at 93.75 g/ha (Echinochloa crus-galli [10]): 70% | inhibition at 187.5 g/ha (Echinochloa crus-galli [11]): 93% | inhibition at 375 g/ha (Echinochloa crus-galli [12]): 100% | inhibition at 750 g/ha (Echinochloa crus-galli [13]): 100%

From ChEMBL document CHEMBL3045615, “Synthesis and herbicidal evaluation of novel 3-[(alpha-hydroxy-substituted)benzylidene]pyrrolidine-2,4-diones” (J Agric Food Chem, 2005)
